Screens from PubChem.
b-catenin transl: alters nuclear translocation of beta-catenin in HeLa cells | AID 1665 | nuclear translocation activity, % at 5 µM | 0.3% of 190,000 active | immunofluorescence imaging;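 active = nuclear translocation activity above 50% at 5 µM, with a well cell count of 50 or more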;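 also: per-cell ratio of nuclear to cytoplasmic median beta-catenin stain intensity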
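assay system = human HeLa cells, endogenous beta-catenin | times = compound treatment 24 h, 37°C, 5% CO2 | detection = Anti-beta-catenin immunofluorescence on PFA-fixed, Triton-permeabilized cells, DAPI nuclei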
IEC-6 tox: counter-screen for KLF5 inhibitors: cytotoxicity in IEC-6 cells. 0.78% of 290,000 active. AID 1825. inhibition, % at 5 µM. IEC-6 cytotoxicity, luminescence viability; in the data active = inhibition above about 22%
MT stabilize HCS: microtubule stabilization, imaging screen | HeLa tubulin immunostaining HCS, 24 h; share of cells brighter than vehicle mean+2SD | % tubulin-high responders, % at 10 µM | 0.83% of 200,000 active | AID 2205;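 active = plate Z-score above 3 for both tubulin-high and condensed-nucleus cell shares, with cell loss under 80%, at 10 µM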;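 also: anti alpha tubulin signal scored within the nucleus-defined area of each cell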
KLF5 inh: suppresses KLF5 promoter-driven expression; DLD-1 KLF5 promoter-luciferase reporter, luminescence; inhibition, % at 5 µM; 0.23% of 290,000 active; AID 1700;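 active = inhibition above a per-plate limit of that plate's mean compound inhibition plus 3 SD, cut at about 60% in these data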;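 also: higher means less KLF5 promoter-driven luciferase light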
BaF3 tox: reduces parental Ba/F3 cell viability, JAK2V617F counter-screen; inhibition, % at 5.6 µM; 1.1% of 220,000 active; CellTiter-Glo ATP luminescence; AID 1486;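 active = inhibition above a per-campaign cutoff, the mean inhibition of all tested compounds plus 3 SD, cut at about 27% in these data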
Ba/F3 V617F tox: reduce viability of Ba/F3 cells dependent on JAK2V617F; Ba/F3 EpoR-JAK2V617F viability, ATP luminescence; inhibition, % at 5.6 µM; 1.1% of 220,000 active;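 active = inhibition above the campaign mean plus 3 SD over all tested compounds, cut at about 24% in these data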;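 also: cytokine-independent growth of Ba/F3 cells driven by EpoR plus mutant JAK2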
Of the large screens only hits and unclear results are named; the others gave an inactive call. In the library only some 2.1% were active in any assay of this set; here they are far more common.

O=C(NCc1ccc2c(c1)CCO2)Nc1cccc(C(F)(F)F)c1	none (no result: MT stabilize HCS)
C=C(C)CN(CC)Cc1c(C(=O)N(C)CCCC)nc2ccccn12	none
CC(=O)c1c(C)[nH]c(C(=O)COc2cc(C)ccc2C(C)C)c1C	BaF3 tox 40, Ba/F3 V617F tox 45 (no result: b-catenin transl)
O=C(Cn1c(=O)c(=O)n(Cc2ccccc2)c2ccc(Cl)cc21)Nc1ccc(F)cc1F	MT stabilize HCS 26.5
O=C(Nc1ccc(O)cc1)c1cccc(Oc2ccc([N+](=O)[O-])cc2)c1	MT stabilize HCS 37
CCCn1c(O)c2ccc(C(=O)N=NC(=O)c3cccnc3)cc2c1O	none
CC1=C(C(=O)NC2CCCc3c2cnn3-c2cc(F)cc(F)c2)OCCO1 (centres undefined)	none (no result: b-catenin transl, MT stabilize HCS, BaF3 tox, Ba/F3 V617F tox)
Cc1ccc(NC(=O)/C=C/c2ccc(Cl)cc2)nc1	MT stabilize HCS 20.6
Fc1ccc(NC(=S)NCCc2ccccc2)c(F)c1F	BaF3 tox 54, Ba/F3 V617F tox 42
COc1ccc(C(C)=O)cc1COc1nc(C)nc2ccccc12	MT stabilize HCS 15
CC(C)(C)c1ccccc1NC(=S)NC1CCCCC1	BaF3 tox 40
Cc1c(-c2nc(N)nc(Nc3ccccc3)n2)oc2ccccc12	MT stabilize HCS 25
Cc1ccc(CSc2nnc(-c3cccnc3)n2N)cc1	none
O=C(Nc1ccc(Cl)cc1)Nc1ccc(N2CCC(C(F)(F)F)CC2)nc1	none (no result: MT stabilize HCS)
CN1CC2(C)OC(=O)C(Cl)=C2CC1c1ccccc1 (centres undefined)	none (no result: b-catenin transl)
Cc1cc(C(F)(F)F)n(-c2nc(C(=O)N/N=C/c3ccc(F)cc3)cs2)n1	MT stabilize HCS 49 (no result: b-catenin transl)
CSc1cccc(-n2ccc(=O)c(C)c2C)c1	none (no result: b-catenin transl, MT stabilize HCS, BaF3 tox, Ba/F3 V617F tox)
CCc1ccc(S(=O)(=O)/N=C2\C=C(Nc3cccc(C(=O)O)c3)C(=O)c3ccccc32)cc1	none (no result: b-catenin transl, MT stabilize HCS, BaF3 tox, Ba/F3 V617F tox)
c1ccc(-c2nnsc2-c2ncc[nH]2)cc1	none
CN(CC(=O)Nc1ccc(F)cc1)C(=O)COc1ccc(C(=O)c2ccccc2)cc1	none
CC[n+]1ccc(C)c2cc(S(=O)C(F)(F)F)ccc21 (centres undefined)	BaF3 tox 27
O=C(CNC(=O)C1CCCCC1)NNC(=O)c1ccccc1Br	none (no result: b-catenin transl, MT stabilize HCS, BaF3 tox, Ba/F3 V617F tox)
CCOC(=O)CC(=O)CSc1n[nH]c(=O)[nH]c1=O	none (no result: MT stabilize HCS)
Cc1[nH]c(C)c(S(=O)(=O)NCc2ccc(F)cc2)c1C(=O)N1CCCCC1	none (no result: b-catenin transl, MT stabilize HCS, BaF3 tox, Ba/F3 V617F tox)
CCOC(=O)CSC1=C(C#N)C(c2ccccc2OC)CC(=O)N1 (centres undefined)	MT stabilize HCS 21.5
O=C(NC(Cc1ccccc1)C(=O)O)/C(=C\c1ccccc1F)NC(=O)c1ccccc1 (centres undefined)	none
CCOc1ccc2[nH]c(=O)c(CN(Cc3cccs3)Cc3nnnn3C(C)(C)C)cc2c1	MT stabilize HCS 33
CCCCOc1ccc(N2C(N)=NC(N)=NC23CCCCC3)cc1	none (no result: b-catenin transl, MT stabilize HCS, BaF3 tox, Ba/F3 V617F tox)
CC(C)C(C(=O)Nc1ccc2c(c1)OCO2)N1C(=O)c2ccccc2C1=O (centres undefined)	none (no result: b-catenin transl)
COc1ccc(NC(=O)c2cc([N+](=O)[O-])ccc2O)cc1	KLF5 inh 84
Cc1ccc(C(=O)N/C(=C\c2ccc(-c3cc(Cl)ccc3Cl)o2)C(=O)NCc2cccnc2)cc1	none
Cc1ccsc1/C=N\NC(=O)c1n[nH]c2c1CCC2	MT stabilize HCS 25.1
Cc1cc(N2CCCC2)ccc1/C=C1/C(=O)N(C)C(=S)N1C	MT stabilize HCS 25
O=C(Cn1c2[n+](c3ccc(C(F)(F)F)cc31)CCCCC2)c1cccc([N+](=O)[O-])c1	BaF3 tox 79.8
Cc1cc(C(=O)COc2ccccc2C(N)=O)c(C)n1CC1CCCO1 (centres undefined)	BaF3 tox 62, Ba/F3 V617F tox 45
CC(C)(C)NS(=O)(=O)c1ccc2nc(NC(=O)Cc3cccs3)sc2c1	none
COCCn1c(SCc2nnc(-c3ccc(OC)c(OC)c3)o2)nnc1-c1ccncc1	none (no result: MT stabilize HCS)
COc1c(Cl)cc(Cl)cc1CNc1ccc(S(N)(=O)=O)cc1	none
N#CC(Sc1ccccn1)c1ccc(Cl)cc1Cl (centres undefined)	BaF3 tox 40, Ba/F3 V617F tox 28
COC(=O)c1ccc(-c2nc3ccc(C)cc3o2)cc1	MT stabilize HCS 52
O=C(Nc1ccc2c(c1)OCCO2)c1ccc(NC(=O)C2CCCO2)cc1 (centres undefined)	none
O=C(NCCCO)c1cc2ccccc2[nH]1	none
COc1cc(NC(=O)c2n[nH]c(=O)c3ccccc23)cc(OC)c1	none (no result: MT stabilize HCS)
O=C(Nc1ccc(Br)cn1)c1cccc2c1-c1ccccc1C2=O	MT stabilize HCS 36
Cc1ccc(C)c2nc3sc(C(=O)N4CCOCC4)c(N)c3cc12	MT stabilize HCS 28
Cc1ccc(C(=O)CSc2nnc3c4ccccc4nc(C(C)(C)C)n23)cc1	MT stabilize HCS 25.7
CCCSc1nsc(SCCC)c1C#N	none (no result: b-catenin transl)
CCCC12CN3CC(C)(CN(C1)C3c1ccc(OC)cc1)C2=O (centres undefined)	BaF3 tox 94
Cn1cnc(S(=O)(=O)N2CCN(C(c3ccccc3)c3ccccc3)CC2)c1	none (no result: b-catenin transl, MT stabilize HCS, BaF3 tox, Ba/F3 V617F tox)
COc1cc(NC(=O)c2ccc([N+](=O)[O-])o2)ccc1NC(=O)c1cccs1	none
O=C(C[n+]1cc(-c2ccccc2)n2c1CCC2)c1cccs1	BaF3 tox 39, Ba/F3 V617F tox 26
O=S(=O)(c1ccc(Cl)cc1)c1snnc1-c1ccccc1	MT stabilize HCS 17, BaF3 tox 33, Ba/F3 V617F tox 44 (no result: b-catenin transl)
COc1ccc(OCc2n(CC(=O)OC3CC(C)CCC3C(C)C)c3ccccc3[n+]2C)cc1 (centres undefined)	BaF3 tox 100, Ba/F3 V617F tox 99 (no result: MT stabilize HCS)
CCOc1ccc(NC(=O)Nc2cccnc2)cc1	none
c1ccc(-c2nnc(NC3=NCCC3)o2)cc1	none
CCc1ccc(-c2nc(C(N)=O)c3[nH]c(=O)n(-c4ccccc4OC)c3n2)cc1	MT stabilize HCS 17
N#CC1=C(N)Oc2c(ccc3cccnc23)C1c1cccnc1 (centres undefined)	b-catenin transl 56, MT stabilize HCS 22
COc1ccc(NC(=O)CCS(=O)(=O)c2ccccc2Cl)cc1S(=O)(=O)Nc1ccc(Cl)cc1	BaF3 tox 69
CCNC(=S)NNC(=O)c1ccccn1	none (no result: b-catenin transl)
CC(C)C(C(=O)Nc1ccc2c(c1)OCCO2)N1C(=O)c2ccccc2C1=O (centres undefined)	BaF3 tox 94
